Test results taken from ChEMBL document CHEMBL1914346, “Discovery and synthesis of novel substituted benzocoumarins as orally active lipid modulating agents” (Bioorg Med Chem Lett, 2011).

Legend:
[1] = Antioxidant activity assessed as trolox equivalent by TEAC assay; type: functional
Syrian golden hamster [2] = assay: Toxicity in syrian golden hamster; type: organism-based, Mesocricetus auratus; conditions: in vivo
In short: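 HFD-fed male Golden Syrian hamsters, eight per group, dosed orally at 10 mg/kg once daily for 7 days in 0.1% gum acacia. Body weight was recorded daily and food intake was monitored, then compared with HFD vehicle controls.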

Syrian golden hamster [3] = assay: Antidyslipidemic activity in high fat diet-fed dyslipidemic syrian golden hamster model assessed as decrease in serum triglyceride level at 10 mg/kg, po administered once daily for 7 days relative to vehicle treated control; type: functional, Mesocricetus auratus; design: scale not given: the % may be the effect or the level left
In short: (§1)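 Male Golden Syrian hamsters, 12 weeks old, 110 ± 10 g, eight per group, fed high-fat diet plus fructose daily on days 1–10. Oral dosing once daily on days 4–10 in 0.1% gum acacia; HFD-fed vehicle animals served as controls. After the last dose, retro-orbital blood was taken into EDTA and plasma lipids were measured enzymatically on an autoanalyzer. Results are % change versus HFD controls; t-test/ANOVA, p<0.05.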

Syrian golden hamster [4] = assay: Antidyslipidemic activity in high fat diet-fed dyslipidemic syrian golden hamster model assessed as increase in serum HDL level at 10 mg/kg, po administered once daily for 7 days relative to vehicle treated control; type: functional, Mesocricetus auratus; in short: as §1
Syrian golden hamster [5] = assay: Antidyslipidemic activity in high fat diet-fed dyslipidemic syrian golden hamster model assessed as increase in serum ratio of serum HDL/total cholesterol level at 10 mg/kg, po administered once daily for 7 days relative to vehicle treated control; type: functional, Mesocricetus auratus; in short: as §1
Syrian golden hamster [6] = assay: Antidyslipidemic activity in high fat diet-fed dyslipidemic syrian golden hamster model assessed as decrease in serum LDL level at 10 mg/kg, po administered once daily for 7 days relative to vehicle treated control; type: functional, Mesocricetus auratus; design: scale not given: the % may be the effect or the level left; in short: as §1
Syrian golden hamster [7] = assay: Antidyslipidemic activity in high fat diet-fed dyslipidemic syrian golden hamster model assessed as decrease in serum total cholesterol level at 10 mg/kg, po administered once daily for 7 days relative to vehicle treated control; type: functional, Mesocricetus auratus; design: scale not given: the % may be the effect or the level left; in short: as §1
Syrian golden hamster [8] = assay: Antidyslipidemic activity in high fat diet-fed dyslipidemic syrian golden hamster model assessed as increase in serum LDL level at 10 mg/kg, po administered once daily for 7 days relative to vehicle treated control; type: functional, Mesocricetus auratus; in short: as §1

Which Activity [1] does the source give for `COc1cccc(CN/C=C2\C=C(C=O)c3c(ccc4c(C)cc(=O)oc34)C2=O)c1` here?
Its Activity is 1.26 mM.

And the Activity (Syrian golden hamster [2])?
Its Activity is “Non-toxic”.

And the Activity (Syrian golden hamster [3])?
The Activity was 52%.

And the Activity (Syrian golden hamster [4])?
The Activity was 3%.

And the Activity (Syrian golden hamster [5])?
The Activity was 93%.

And the Activity (Syrian golden hamster [6])?
The Activity was 59%.

What about the Activity (Syrian golden hamster [7]) of the same compound?
Its Activity is 47%.

For `Cc1cc(=O)oc2c3c(ccc12)C(=O)/C(=C/Nc1ccccc1O)C=C3C=O`, which Activity [1] is on record?
Its Activity is 0.36 mM.

What about the Activity (Syrian golden hamster [2]) of the same compound?
The Activity was “Non-toxic”.

What about the Activity (Syrian golden hamster [3]) of the same compound?
Its Activity is 42%.

What about the Activity (Syrian golden hamster [4]) of the same compound?
The Activity was 15%.

And the Activity (Syrian golden hamster [5])?
The Activity was 19%.

And the Activity (Syrian golden hamster [7])?
The Activity was 3%.

What about the Activity (Syrian golden hamster [8]) of the same compound?
Its Activity is 12%.

For `Cc1cccc(C)c1N/C=C1\C=C(C=O)c2c(ccc3c(C)cc(=O)oc23)C1=O`, which Activity [1] is on record?
The Activity was 0.99 mM.

And the Activity (Syrian golden hamster [2])?
Its Activity is “Non-toxic”.

And the Activity (Syrian golden hamster [3])?
Its Activity is 16%.

What about the Activity (Syrian golden hamster [4]) of the same compound?
Its Activity is 1%.

And the Activity (Syrian golden hamster [5])?
Its Activity is 43%.

And the Activity (Syrian golden hamster [6])?
The Activity was 40%.

And the Activity (Syrian golden hamster [7])?
The Activity was 30%.

For `Cc1cc(=O)oc2c3c(ccc12)C(=O)/C(=C/NC12CC4CC(CC(C4)C1)C2)C=C3C=O`, which Activity [1] is on record?
Its Activity is 0.99 mM.

What about the Activity (Syrian golden hamster [2]) of the same compound?
Its Activity is “Non-toxic”.

What about the Activity (Syrian golden hamster [3]) of the same compound?
Its Activity is 48%.

And the Activity (Syrian golden hamster [4])?
Its Activity is 1%.

What about the Activity (Syrian golden hamster [5]) of the same compound?
The Activity was 93%.

What about the Activity (Syrian golden hamster [6]) of the same compound?
Its Activity is 59%.

What about the Activity (Syrian golden hamster [7]) of the same compound?
The Activity was 48%.

Which Activity [1] does the source give for `Cc1cc(=O)oc2c3c(ccc12)C(=O)/C(=C/NCCCl)C=C3C=O` here?
The Activity was 0.38 mM.

What about the Activity (Syrian golden hamster [2]) of the same compound?
Its Activity is “Non-toxic”.

And the Activity (Syrian golden hamster [3])?
The Activity was 47%.

What about the Activity (Syrian golden hamster [4]) of the same compound?
The Activity was 19%.

What about the Activity (Syrian golden hamster [5]) of the same compound?
The Activity was 9%.

And the Activity (Syrian golden hamster [6])?
Its Activity is 14%.

What about the Activity (Syrian golden hamster [7]) of the same compound?
Its Activity is 17%.

With `Cc1cc(=O)oc2c3c(ccc12)C(=O)/C(=C/NCCCO)C=C3C=O` as the compound, how does the Activity [1] read?
The Activity was 1.46 mM.

What about the Activity (Syrian golden hamster [2]) of the same compound?
The Activity was “Non-toxic”.

What about the Activity (Syrian golden hamster [3]) of the same compound?
Its Activity is 50%.

What about the Activity (Syrian golden hamster [4]) of the same compound?
The Activity was 3%.

And the Activity (Syrian golden hamster [5])?
Its Activity is 39%.

What about the Activity (Syrian golden hamster [6]) of the same compound?
Its Activity is 21%.

What about the Activity (Syrian golden hamster [7]) of the same compound?
The Activity was 26%.
